Experimental data as given in article PMC7616001 (Journal of medicinal chemistry, 2022).
“Also recorded” adds a separate entry of the source.

How the values were obtained:
[1] = system: genomic DNA of HeLa cells; test: Metalation of genomic DNA, ICP-MS; format: cell-based, human; settings: 20 μM, 24 h exposure
HeLa = test: 24 h MTT assay, HeLa cells; format: cell-based, human; settings: read-out: IC50/24h
Method in brief: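 HeLa in DMEM with 10% FBS and 1% penicillin/streptomycin, 3 × 10^3 cells/well, grown overnight. Fresh DMSO stocks (Ru content confirmed by ICP‑MS) serially diluted in medium; final DMSO ≤0.1%. 24 h exposure, then MTT 0.5 mg/mL for 3 h. Formazan dissolved in DMSO, A570 read and normalised to untreated wells. IC50 taken from dose–response curves; ≥3 independent experiments of 3 or 6 replicates.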

[2] = Stability in RPMI-1640 cell culture medium by UPLC; format: physicochemical
Method in brief: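 Test compound incubated in RPMI‑1640 and monitored by UPLC. Run twice, each with three replicates.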

[3] = system: MEF-Bax/Bak^+/+ and MEF-Bax/Bak^−/− cell lines; test: Cytotoxicity in MEF-Bax/Bak+/+ versus MEF-Bax/Bak−/− cells; format: cell-based, murine
A2780 = test: 72 h crystal violet; format: cell-based, human; settings: read-out: IC50 (CV assay) A2780; 72 h CV assay
Method in brief: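 Seeding and dosing as for MTT: 3 × 10^3 cells/well, overnight, final DMSO ≤0.1%, 72 h exposure. Wells washed with PBS and fixed in 4% paraformaldehyde for 15 min. Crystal violet stained, dried, dissolved in 96% ethanol and A570 read. IC50 derived from dose–response curves.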

ER of HeLa cells = test: ER imaging of ER-RFP-labeled HeLa cells; format: cell-based, human
Method in brief: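 HeLa cells transduced with a CellLight ER-RFP BacMam 2.0 construct, replated on glass-bottom dishes overnight, then treated with test compound (20 or 40 μM) for 8 h or 24 h. A platinum–ferrocene complex (40 μM) served as positive control. After PBS washes, confocal images were taken in phenol red-free medium (ex 543 nm, em 584–655 nm) at constant exposure.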

[4] = system: mitochondria of HeLa cells; test: Mitochondrial morphology, confocal imaging of mito-GFP HeLa cells; format: cell-based, human; settings: 1/2 × IC50/24h (20 μM)
[5] = Octanol-water partition coefficient, shake-flask method; format: physicochemical; settings: 100 mM NaCl, 37 °C, Ru by ICP-MS
Method in brief: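 Shake‑flask partition. Octanol‑saturated water and water‑saturated octanol prepared beforehand by shaking a 1:1 octanol/water mixture for 24 h, then separating the layers.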

[6] = system: HO• radicals in HeLa cells; test: Flow cytometric quantification of hydroxyl radicals with HPF probe; format: cell-based, human; settings: 10 μM, 4 h
Method in brief: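 HeLa seeded at 0.75 × 10^6 cells per six‑well plate well, grown overnight, then treated 4 h at 10 μM. Cells trypsinised, washed with ice‑cold PBS and spun at 1200 rpm, 5 min, 4 °C. Probe‑stained cells analysed by flow cytometry, approximately 20,000 cells per sample.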

A2780cis = test: MTT assay, 72 h continuous exposure, cisplatin-resistant A2780Cis cells; format: cell-based, human
Method in brief: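 Ovarian lines grown in RPMI with 10% FBS and 1% penicillin/streptomycin; A2780Cis kept on 2 μM cisplatin 3 days each week. HeLa grown in DMEM with the same supplements. 3 × 10^3 cells/well, overnight, then serial dilutions of DMSO stocks (final DMSO ≤0.1%); cisplatin stock in PBS. 72 h continuous exposure, MTT 0.5 mg/mL 3 h, formazan in DMSO, A570 normalised to untreated. IC50 from curves; ≥3 independent experiments.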

zebrafish embryos = test: Zebrafish embryo toxicity and viability analysis; format: in vivo, zebrafish (Danio rerio)
Method in brief: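 Wild‑type embryos, ten per 5 mL E3. Test compound at final 20, 30 or 40 μM, diluted from a 5 mM DMSO stock; DMSO vehicle at 10 μL/mL. Exposure from 26 hpf to 72 hpf at 28 °C, then scored for viability and morphology.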

[7] = system: mitochondrial Ca^2+ level in HeLa cells; test: Mitochondrial Ca2+ level, Rhod-2 AM imaging; format: cell-based, human; settings: 20 μM
[8] = system: mitochondria of HeLa cells; test: Metal content in isolated mitochondria, ICP-MS; format: cell-based, human; settings: 20 μM, 24 h
[9] = system: acidic vesicular organelles in HeLa cells; test: Acridine orange assay; format: cell-based, human; settings: HeLa, 10, 20, 40 μM, 24 h
Method in brief: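 HeLa cells in 35 mm dishes exposed to test compound at 10, 20 or 40 μM for 24 h, or rapamycin (1 μM, 24 h) as reference. Medium replaced with FBS-free medium containing 1 μM acridine orange for 25 min in the dark (37 °C, 5% CO2). Cells washed with PBS and overlaid with phenol red-free DMEM (4% FBS) for imaging.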

HeLa cells = test: Annexin-V/PI dual staining flow cytometry; format: cell-based, human; settings: 24 h
[10] = system: LC3-II/LC3-I in HeLa cells; test: Western blot of autophagy marker proteins; format: cell-based, human; settings: 24 h
Method in brief: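 ~2 million HeLa per 60 mm dish, grown to 80–90% confluency, then treated 24 h. Lysed in RIPA buffer with protease inhibitors. Membranes blocked with 2% skim milk in 0.1% Tween 20 for 30 min. Primary antibody 1:1000 overnight at 4 °C; HRP secondary antibody; LC3 forms detected.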

Cc1ccc(C(C)C)cc1.O=C(C=C([O-])C(F)(F)F)[c-]1cccc1.[Cl-].[Fe+2].[Ru+2].c1cc[cH-]c1 [Compound 1, [(η^6-p-cymene)Ru(1,1,1-trifluoro-4-oxo-4-ferrocenyl-but-2-en-2-olate)Cl]]
metalation of genomic DNA [1]: comparable with that of the classical DNA-targeted Pt drug cisplatin | IC50 (HeLa): 38 ± 3 µM | intact compound remaining in RPMI-1640 with 10% FBS ([2]; after 24 h): ~45% | intact compound remaining in RPMI-1640 with 10% FBS ([2]; after 72 h): ~7% | decomposition in RPMI-1640 with 10% FBS ([2]; up to 8 h, 37 °C, UPLC): < 20% | IC50 in MEF-Bax/Bak^−/− compared to MEF-Bax/Bak^+/+ cells [3]: statistically similar | IC50 (A2780): 7.2 ± 0.3 µM | ER dilation and vacuole formation (ER of HeLa cells): ER dilation and/or vacuole formation were not observed | mitochondrial morphology [4]: rounded and punctate | log P [5]: 1.1 ± 0.1 | level of HO• radicals relative to untreated control [6]: ~ 7 fold | RF (A2780) (A2780cis; RF = IC50 in A2780Cis/IC50 in A2780): 1.2 | IC50 (A2780cis; read-out: IC50 A2780cis, 72 h continuous exposure, MTT assay): 3.1 ± 0.1 µM | morphology / visible toxic effects on embryos (zebrafish embryos; 72 hpf, up to 40 μM): morphologically indistinguishable from untreated control embryos; also recorded: did not show any visible toxic effects | animal viability at 72 hpf (zebrafish embryos; treated at 26 hpf, even at 40 μM dose): 100% | increase in mitochondrial Ca^2+ level compared to untreated control [7]: ~ 5 fold | Ru in mitochondria relative to Pt in mitochondria of cisplatin-treated cells [8]: ~ 4 fold | acidic vesicular organelles [9]: did not cause formation and promotion of acidic vesicular organelles | AV^−/PI^+ cells (necrosis) (HeLa cells; 10 μM): 9% | AV^−/PI^+ cells (necrosis) (HeLa cells; 20 μM): 15.4% | ratio of LC3-II/LC3-I [10]: no increase in the ratio of LC3-II/LC3-I
